Measurements taken from ChEMBL document CHEMBL1629439, “High-throughput identification of antibacterials against methicillin-resistant Staphylococcus aureus (MRSA) and the transglycosylase” (Bioorg Med Chem, 2010).
≈ marks a conversion by molar mass, not a printed value.

Tests used:
[1] = test system: Stenotrophomonas maltophilia; experiment: Antimicrobial activity against Stenotrophomonas maltophilia ATCC 13637 after 18 to 24 hrs by alamar blue assay; format: functional; settings: Stenotrophomonas maltophilia, ATCC 13637; read-out: MIC
Summary of the method: (§1)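 Broth microdilution per NCCLS in Mueller-Hinton broth, 8-point twofold dilutions, 384-well format. Exponential-phase cells at 5 × 10^5 cells/ml incubated with compound 18–24 h at 37 °C, then 20% Alamar blue added and fluorescence read. MIC90 taken as the lowest concentration preventing at least 90% bacterial growth.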

Bacillus subtilis = experiment: Antimicrobial activity against Bacillus subtilis ATCC 23857 after 18 to 24 hrs by alamar blue assay; format: functional; summary of the method: as §1
Staphylococcus aureus [2] = experiment: Antimicrobial activity against methicillin-resistant Staphylococcus aureus ATCC 33592 after 18 to 24 hrs by alamar blue assay; format: functional; settings: Staphylococcus aureus, ATCC 33592; read-out: MIC
Summary of the method: (§2)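 Broth microdilution per NCCLS standard, Mueller-Hinton broth, 8-point twofold dilutions; exponentially growing cells at 5 10^5 cells/ml with compound, 18–24 h at 37 C; 20% Alamar blue added, fluorescence read; MIC90 taken as lowest concentration preventing at least 90% growth.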

Escherichia coli = experiment: Antimicrobial activity against Escherichia coli ATCC […] after 18 to 24 hrs by alamar blue assay; format: functional; settings: Escherichia coli; read-out: MIC; summary of the method: as §1
Acinetobacter baumannii = experiment: Antimicrobial activity against Acinetobacter baumannii ATCC 49139 after 18 to 24 hrs by alamar blue assay; format: functional; settings: Acinetobacter baumannii, ATCC 49139; read-out: MIC; summary of the method: as §1
Staphylococcus aureus [3] = experiment: Antimicrobial activity against methicillin-resistant Staphylococcus aureus isolate NTUH4722 after 18 to 24 hrs by alamar blue assay; format: functional; summary of the method: as §2
Staphylococcus aureus [4] = experiment: Antimicrobial activity against oxacillin- and methicillin-resistant Staphylococcus aureus isolate Sa-OXA-R2 after 18 to 24 hrs by alamar blue assay; format: functional; summary of the method: as §2
Pseudomonas aeruginosa = experiment: Antimicrobial activity against Pseudomonas aeruginosa ATCC 25619 after 18 to 24 hrs by alamar blue assay; format: functional; settings: Pseudomonas aeruginosa, ATCC 25619; read-out: MIC; summary of the method: as §1
Serratia marcescens = experiment: Antimicrobial activity against Serratia marcescens ATCC 14756 after 18 to 24 hrs by alamar blue assay; format: functional; settings: Serratia marcescens, ATCC 14756; read-out: MIC; summary of the method: as §1
Staphylococcus aureus [5] = experiment: Antimicrobial activity against Staphylococcus aureus ATCC 29213 after 18 to 24 hrs by alamar blue assay
[6] = test system: Mycolicibacterium smegmatis; experiment: Antimicrobial activity against Mycobacterium smegmatis BCRC 11565 after 18 to 24 hrs by alamar blue assay; format: functional; settings: Mycolicibacterium smegmatis, BCRC 11565; read-out: MIC; summary of the method: as §1

Compound	MIC [1]	MIC (Bacillus subtilis)	MIC (Staphylococcus aureus [2])	MIC (Escherichia coli)	MIC (Acinetobacter baumannii)	MIC (Staphylococcus aureus [3])	MIC (Staphylococcus aureus [4])	MIC (Pseudomonas aeruginosa)	MIC (Serratia marcescens)	MIC (Staphylococcus aureus [5])	MIC [6]
CC(C)N1C(=O)/C(=C/c2ccc([N+](=O)[O-])o2)SC1=S	> 256 µg/mL	< 0.03 µg/mL	1 µg/mL (≈ 3.35 µM)	16 µg/mL (≈ 53.6 µM)	> 256 µg/mL	2 µg/mL (≈ 6.7 µM)	1 µg/mL (≈ 3.35 µM)	2 µg/mL (≈ 6.7 µM)	> 256 µg/mL	0.25 µg/mL (≈ 0.838 µM)	1 µg/mL (≈ 3.35 µM)
O=C1c2ccc([N+](=O)[O-])c3c([N+](=O)[O-])ccc(c23)C(=O)N1c1ccccc1	> 256 µg/mL	4 µg/mL (≈ 11 µM)	2.5 µg/mL (≈ 6.88 µM)	> 256 µg/mL	> 256 µg/mL	1.25 µg/mL (≈ 3.44 µM)	1.25 µg/mL (≈ 3.44 µM)	> 256 µg/mL	> 256 µg/mL	2.5 µg/mL (≈ 6.88 µM)	4 µg/mL (≈ 11 µM)
Cc1ccc(-c2nnc(NC(=O)c3nc4ccccc4s3)o2)c(C)c1	> 256 µg/mL	0.5 µg/mL (≈ 1.43 µM)	0.5 µg/mL (≈ 1.43 µM)	> 256 µg/mL	> 256 µg/mL	0.25 µg/mL (≈ 0.713 µM)	0.25 µg/mL (≈ 0.713 µM)	> 256 µg/mL	> 256 µg/mL	0.5 µg/mL (≈ 1.43 µM)	0.5 µg/mL (≈ 1.43 µM)
CCc1cc(O)nc(N2NC(C)=CC2NC(=O)c2ccccc2F)n1 (stereo unspecified)	> 256 µg/mL	0.25 µg/mL (≈ 0.728 µM)	4 µg/mL (≈ 11.6 µM)	> 256 µg/mL	> 256 µg/mL	2 µg/mL (≈ 5.82 µM)	1 µg/mL (≈ 2.91 µM)	> 256 µg/mL	> 256 µg/mL	1 µg/mL (≈ 2.91 µM)	0.25 µg/mL (≈ 0.728 µM)
O=C1c2cc([N+](=O)[O-])cc3cc([N+](=O)[O-])cc(c23)C(=O)N1c1ccc(O)cc1	> 256 µg/mL	4 µg/mL (≈ 10.5 µM)	2.5 µg/mL (≈ 6.59 µM)	> 256 µg/mL	> 256 µg/mL	2.5 µg/mL (≈ 6.59 µM)	0.3 µg/mL (≈ 0.791 µM)	> 256 µg/mL	> 256 µg/mL	2.5 µg/mL (≈ 6.59 µM)	4 µg/mL (≈ 10.5 µM)
CCC(NC(=O)Cc1c(C)c2cc3c(-c4ccc(Cl)cc4)coc3c(C)c2oc1=O)C(=O)O (stereo unspecified)	> 256 µg/mL	> 64 µg/mL	5 µg/mL (≈ 10.7 µM)	> 256 µg/mL	> 256 µg/mL	2.5 µg/mL (≈ 5.34 µM)	2.5 µg/mL (≈ 5.34 µM)	> 256 µg/mL	> 256 µg/mL	2.5 µg/mL (≈ 5.34 µM)	1 µg/mL (≈ 2.14 µM)
Cc1c(CC(=O)N2CCC(C(=O)O)CC2)c(=O)oc2c(C)c3occ(-c4ccc(Cl)cc4)c3cc12	> 256 µg/mL	> 64 µg/mL	1.25 µg/mL (≈ 2.53 µM)	> 256 µg/mL	> 256 µg/mL	2.5 µg/mL (≈ 5.06 µM)	2.5 µg/mL (≈ 5.06 µM)	> 256 µg/mL	> 256 µg/mL	2.5 µg/mL (≈ 5.06 µM)	1 µg/mL (≈ 2.02 µM)
Cc1c(CC(=O)N2CCC[C@H]2C(=O)O)c(=O)oc2c(C)c3occ(-c4ccc(F)cc4)c3cc12	> 256 µg/mL	> 64 µg/mL	1.25 µg/mL (≈ 2.7 µM)	> 256 µg/mL	> 256 µg/mL	0.6 µg/mL (≈ 1.29 µM)	0.6 µg/mL (≈ 1.29 µM)	> 256 µg/mL	> 256 µg/mL	0.6 µg/mL (≈ 1.29 µM)	1 µg/mL (≈ 2.16 µM)
Cc1ccc(-c2coc3c(C)c4oc(=O)c(CCC(=O)O)c(C)c4cc23)cc1	> 256 µg/mL	> 64 µg/mL	2 µg/mL (≈ 5.31 µM)	> 256 µg/mL	> 256 µg/mL	1 µg/mL (≈ 2.66 µM)	2 µg/mL (≈ 5.31 µM)	> 256 µg/mL	> 256 µg/mL	1 µg/mL (≈ 2.66 µM)	1 µg/mL (≈ 2.66 µM)
CCCCN(C)S(=O)(=O)c1ccc(C(=O)Nc2nnc(-c3cccc(OC)c3)o2)cc1	> 256 µg/mL	0.5 µg/mL (≈ 1.12 µM)	8 µg/mL (≈ 18 µM)	> 256 µg/mL	> 256 µg/mL	16 µg/mL (≈ 36 µM)	32 µg/mL (≈ 72 µM)	> 256 µg/mL	> 256 µg/mL	4 µg/mL (≈ 9 µM)	0.5 µg/mL (≈ 1.12 µM)
CCOc1ccc2nc(NC(=O)c3ccc([N+](=O)[O-])o3)sc2c1	32 µg/mL (≈ 96 µM)	0.06 µg/mL (≈ 0.18 µM)	4 µg/mL (≈ 12 µM)	256 µg/mL (≈ 768 µM)	12 µg/mL (≈ 36 µM)	16 µg/mL (≈ 48 µM)	16 µg/mL (≈ 48 µM)	128 µg/mL (≈ 384 µM)	32 µg/mL (≈ 96 µM)	2 µg/mL (≈ 6 µM)	0.5 µg/mL (≈ 1.5 µM)
